In ChEMBL document CHEMBL4699419, “Antileishmanial assessment of isoxazole derivatives against L. donovani” (RSC Med Chem, 2020):

What was measured:
[1] = test system: Leishmania donovani; experiment: Antileishmanial activity against Leishmania donovani MHOM/IN/80/Dd8 promastigotes harboring luciferase reporter gene infected in mouse J774 cells assessed as inhibition of amastigote growth incubated for 72 hrs by Steady-Glo luminescence assay; type: functional, organism-based
Outline: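 J774A.1 mouse macrophages (2 × 10^5 per well, RPMI-1640 + 10% FCS, 37 °C CO2) infected after 24 h with stationary-phase luciferase-transgenic promastigotes at 1:10 macrophage:parasite; compounds in complete medium for 72 h at 37 °C. Medium swapped for PBS, Steady-Glo added, luminescence read; % inhibition vs untreated control RLU. IC50 by Probit log dose/response regression, three independent experiments.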

[2] = Selectivity index, ratio of CC50 for mouse J774.A1 cells to IC50 for amastigote form of Leishmania donovani MHOM/IN/80/Dd8; type: toxicity; conditions: read-out: Ratio CC50/IC50
Outline: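 Macrophages infected at a 1:10 ratio with stationary promastigotes, then treated 72 h at 37 °C; luminescence read with Steady-Glo. IC50 values from probit analysis.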

[3] = Cytotoxicity against mouse J774A1 cells assessed as reduction in cell viability incubated for 48 hrs by MTT assay; type: cell-based, J774.A1
Outline: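 J774A.1 macrophages, 0.2 × 10^6 per well, incubated overnight at 37 °C in 5% CO2, then exposed to compounds in DMSO for 48 h, with DMSO dilutions as controls. Viability read by MTT formazan at 600 nm. CC50 = 50% viability reduction versus medium-only cells, from probit regression; three independent experiments.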

[4] = test system: Leishmania donovani; experiment: Antileishmanial activity against late log phase promastigote stage of Leishmania donovani MHOM/IN/80/Dd8 harboring luciferase reporter gene incubated for 72 hrs by Steady-Glo luminescence assay; type: functional, organism-based
Outline: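 Luciferase-transfected promastigotes kept at 25 ± 1 °C in medium 199 + 10% heat-inactivated FCS + G418 (20 μg ml–1). Late-log cells (5 × 10^5 per well) grown 72 h with graded compound concentrations from DMSO, DMSO dilution controls. Aliquot mixed 1:1 with Steady-Glo, luminescence (RLU) read; % inhibition vs control. IC50 by Probit regression, three independent experiments.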

[5] = Leishmania donovani, MHOM/IN/80/Dd8, J774, 72 h, read-out: IC50
[6] = Leishmania donovani, MHOM/IN/80/Dd8, 72 h, read-out: IC50

Structure (SMILES) | IC50 [1, 5] [µM] | selectivity ratio [2] | CC50 at 48 h [3] [µM] | IC50 [4, 6] [µM] | IC50 [1] | IC50 [4]
COc1ccc(CNC(=O)c2c([N+](=O)[O-])noc2-c2ccc(Cl)cc2)cc1OC | 3.22 | 33 | 106 | 3.05 | – | –
COc1ccc(CNC(=O)c2c([N+](=O)[O-])noc2-c2ccc([N+](=O)[O-])cc2)cc1 | 2.06 | 33.8 | 69.6 | 3.52 | – | –
COc1ccc(CNC(=O)c2c([N+](=O)[O-])noc2-c2ccc(Cl)cc2Cl)cc1OC | 1.95 | 41.9 | 81.8 | 5.24 | – | –
O=C(NCc1cccc(Cl)c1Cl)c1c([N+](=O)[O-])noc1-c1ccc(Cl)cc1 | 19.6 | 3.76 | 73.7 | 2.9 | – | –
O=C(Nc1ccccc1)c1c([N+](=O)[O-])noc1-c1ccc(Cl)cc1Cl | 5.97 | 11.3 | 67.3 | 2.68 | – | –
COC(=O)c1c(NCc2ccc(OC)c(OC)c2)noc1-c1ccc(Cl)cc1Cl | 2.37 | 3 | 7.58 | 4.49 | – | –
COC(=O)c1c(NCCCCNc2ccnc3cc(Cl)ccc23)noc1-c1ccc(Cl)cc1Cl | 27.6 | 3.39 | 93.5 | 5.93 | – | –
CC(C)CCNC(=O)c1c([N+](=O)[O-])noc1-c1ccc([N+](=O)[O-])cc1 | 17.4 | 3.85 | 67 | 3.01 | – | –
COC(=O)c1c(NCCCN2CCOCC2)noc1-c1cc2c(cc1[N+](=O)[O-])OCO2 | 17 | 3.82 | 65 | 27.8 | – | –
COC(=O)c1c(NCCCNc2ccnc3cc(Cl)ccc23)noc1-c1ccc([N+](=O)[O-])cc1 | 3.14 | 33.9 | 106 | 3.37 | – | –
COC(=O)c1c(NCc2ccc(C(C)(C)C)cc2)noc1-c1ccc([N+](=O)[O-])cc1 | 8.16 | 9.69 | 81.4 | 49.7 | – | –
COc1cccc(CNC(=O)c2c([N+](=O)[O-])noc2-c2ccc(Cl)cc2)c1 | 3.43 | 20 | 68.5 | 2.79 | – | –
O=C(NCc1cccc(Br)c1)c1c([N+](=O)[O-])noc1-c1ccc(Cl)cc1Cl | 7.74 | 9.19 | 71.2 | 3.05 | – | –
COC(=O)c1c([N+](=O)[O-])noc1-c1cc(-c2ccccc2Cl)n(-c2ccccc2)n1 | 21.2 | 3.76 | 79.9 | 0.76 | – | –
COC(=O)c1c(NCCCCNc2ccnc3cc(Cl)ccc23)noc1-c1ccc([N+](=O)[O-])cc1 | 1.84 | 73.8 | 136 | 2.85 | – | –
COC(=O)c1c(NCCNc2cc(C(F)(F)F)nc3c(C(F)(F)F)cccc23)noc1-c1ccccc1F | 17.8 | 4.52 | 80.4 | 43.2 | – | –
COC(=O)c1c(NCCCN2CCOCC2)noc1-c1ccc(Cl)cc1Cl | 21.2 | 3.44 | 73 | 2.58 | – | –
O=C(NCc1ccc(F)cc1)c1c([N+](=O)[O-])noc1-c1ccc(Cl)cc1 | 19.4 | 4.72 | 91.9 | 1.16 | – | –
COc1ccc(CNC(=O)c2c([N+](=O)[O-])noc2-c2ccc(Cl)cc2Cl)cc1 | 2.03 | 39.6 | 80.5 | 3.42 | – | –
COC(=O)c1c([N+](=O)[O-])noc1-c1cccc(-c2cnco2)c1 | 4.8 | 3.6 | 19.7 | 0.77 | – | –
COc1ccc(CNC(=O)c2c([N+](=O)[O-])noc2-c2ccc(Cl)cc2)cc1 | 9.41 | 9.5 | 89.5 | 2.67 | – | –
COC(=O)c1c(NCCNc2cc(C(F)(F)F)nc3c(C(F)(F)F)cccc23)noc1-c1ccc(Cl)cc1Cl | 20.3 | 4.86 | 99 | 48.2 | – | –
COC(=O)c1c(NCc2ccc(OC)cc2)noc1-c1ccc(Cl)cc1Cl | 23.9 | 1.5 | 34.6 | 3.09 | – | –
CCCNC(=O)c1c([N+](=O)[O-])noc1-c1ccc([N+](=O)[O-])cc1 | 21.3 | 3.57 | 76.2 | 3.07 | – | –
COC(=O)c1c(NCc2ccc(Cl)cc2)noc1-c1ccc([N+](=O)[O-])cc1 | 7.88 | 9.93 | 78.3 | 3.79 | – | –

Structure (SMILES) | IC50 [1, 5] [µM] | selectivity ratio [2] | CC50 at 48 h [3] [µM] | IC50 [4, 6] [µM] | IC50 [1] | IC50 [4]
COC(=O)c1c(NCc2ccccc2)noc1-c1ccc(Cl)cc1Cl | 1.65 | 32.8 | 54.1 | 35.4 | – | –
COC(=O)c1c(NCCCN2CCOCC2)noc1-c1ccc([N+](=O)[O-])cc1 | 4.53 | 15.8 | 71.8 | 33.8 | – | –
COC(=O)c1c(NCCCNc2ccnc3cc(Cl)ccc23)noc1-c1cc2c(cc1[N+](=O)[O-])OCO2 | 16.1 | 4.55 | 73.6 | 7.75 | – | –
COC(=O)c1c(NCc2ccc(OC)cc2)noc1-c1ccc([N+](=O)[O-])cc1 | – | – | – | – | Not Active | Not Active
COC(=O)c1c([N+](=O)[O-])noc1-c1ccc(C(F)(F)F)cc1 | – | – | – | 0.66 | Not Active | –
CCN(CC)CCNc1noc(-c2ccc(Cl)cc2Cl)c1C(=O)OC | – | – | – | – | Not Active | Not Active
COC(=O)c1c([N+](=O)[O-])noc1-c1ccccc1Br | 32.2 | 1.08 | 34.8 | 0.34 | – | –
COC(=O)c1c(NCCNc2ccnc3cc(Cl)ccc23)noc1-c1cc2c(cc1[N+](=O)[O-])OCO2 | 1.49 | 2.48 | 3.7 | 2.04 | – | –
COC(=O)c1c(NCc2cccc(OC)c2)noc1-c1cc2c(cc1[N+](=O)[O-])OCO2 | – | – | – | – | Not Active | Not Active
COC(=O)c1c(NCCNc2ccnc3cc(Cl)ccc23)noc1-c1ccccc1F | 1.47 | 2.32 | 3.42 | 1.73 | – | –
COc1cccc(CNC(=O)c2c([N+](=O)[O-])noc2-c2ccc(Cl)cc2Cl)c1 | 11.3 | 5.41 | 61.1 | 3.02 | – | –
O=C(Nc1ccccc1)c1c([N+](=O)[O-])noc1-c1ccc(Cl)cc1 | 3.56 | 25.1 | 89.3 | 2.81 | – | –
COC(=O)c1c(NCCCNc2ccnc3cc(Cl)ccc23)noc1-c1ccccc1[N+](=O)[O-] | – | – | – | 1.98 | Not Active | –
CCN(CC)CCNc1noc(-c2ccc([N+](=O)[O-])cc2)c1C(=O)OC | 8.15 | 8.49 | 69.2 | 26 | – | –
O=C(NCCN1CCOCC1)c1c([N+](=O)[O-])noc1-c1ccc([N+](=O)[O-])cc1 | 21.9 | 3.49 | 76.5 | 2.83 | – | –
COC(=O)c1c(NCCNc2ccnc3cc(Cl)ccc23)noc1-c1ccccc1[N+](=O)[O-] | 18.7 | 3.94 | 73.6 | 3.45 | – | –
O=C(NCc1ccc(F)cc1)c1c([N+](=O)[O-])noc1-c1ccc([N+](=O)[O-])cc1 | – | – | – | – | Not Active | Not Active
COC(=O)c1c(NCCCCNc2ccnc3cc(Cl)ccc23)noc1-c1ccccc1F | 19.9 | 3.56 | 70.9 | 10.6 | – | –
COC(=O)c1c([N+](=O)[O-])noc1-c1cccc(-c2ncoc2C)c1 | 7.1 | 2.5 | 18.4 | 0.86 | – | –
COC(=O)c1c([N+](=O)[O-])noc1-c1cccc(-c2cccs2)c1 | – | – | – | 38.4 | Not Active | –
O=C(NCc1cccc(Cl)c1Cl)c1c([N+](=O)[O-])noc1-c1ccc([N+](=O)[O-])cc1 | – | – | – | – | Not Active | Not Active
O=C(NCc1cccc(Br)c1)c1c([N+](=O)[O-])noc1-c1ccc(Cl)cc1 | – | – | – | – | Not Active | Not Active
CCN(CC)CCNc1noc(-c2cc3c(cc2[N+](=O)[O-])OCO3)c1C(=O)OC | – | – | – | – | Not Active | Not Active
CCCNC(=O)c1c([N+](=O)[O-])noc1-c1ccc(Cl)cc1 | – | – | – | – | Not Active | Not Active
